How the values were obtained:
[1] = Displacement of [3H]8-OH-DPAT from 5-HT1A receptor in pig cortex membranes; type: cell membranes, Sus scrofa
D(1A) dopamine receptor = D(1A) dopamine receptor (Sus scrofa, UniProt P50130); assay: Displacement of [3H]SCH23390 from dopamine D1 receptor in pig striatal membranes
D(2) dopamine receptor [2] = molecular target: T1, D(2) dopamine receptor (Homo sapiens, UniProt P14416); assay: Displacement of [3H]Spiperone from human dopamine D2 short receptor
How it was run: (§1)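 Membranes from CHO cells stably expressing the human receptor, at 5-20 μg protein/assay tube, were competed against [3H]spiperone at 0.1-0.4 nM final. […] IC50 came from sigmoid nonlinear regression.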

[3] = molecular target: T2, 5-hydroxytryptamine receptor 1A (Homo sapiens) (UniProt P08908); assay: Intrinsic activity at human 5-HT1A receptor expressed in CHO cells assessed as increase of serotonin-induced [35S]GTPgammaS binding relative to serotonin; type: functional, cell-based
T2 sequence (whole entry): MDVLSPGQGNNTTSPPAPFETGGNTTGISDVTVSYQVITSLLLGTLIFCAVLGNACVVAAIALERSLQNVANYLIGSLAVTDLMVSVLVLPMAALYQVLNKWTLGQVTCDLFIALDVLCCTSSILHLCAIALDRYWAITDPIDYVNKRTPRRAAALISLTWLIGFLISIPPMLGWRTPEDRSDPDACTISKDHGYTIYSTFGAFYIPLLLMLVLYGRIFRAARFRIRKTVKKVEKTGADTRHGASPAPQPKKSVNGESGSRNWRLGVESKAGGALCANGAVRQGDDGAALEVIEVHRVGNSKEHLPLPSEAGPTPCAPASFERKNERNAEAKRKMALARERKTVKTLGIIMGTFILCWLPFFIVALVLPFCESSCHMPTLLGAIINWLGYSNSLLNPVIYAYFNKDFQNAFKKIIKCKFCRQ
How it was run: (§2)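 Membranes from CHO cells stably expressing human 5-HT1A were incubated with 0.1 nM [35S]GTPγS and test compound at eight concentrations (0.01-10000 nM), in hexaduplicate. Values come from a mean curve of four experiments. Emax is expressed relative to the maximal serotonin effect.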

[4] = Displacement of [3H]Prazosin from adrenergic alpha1 receptor in pig cortex membranes; type: cell membranes, Sus scrofa
[5] = Displacement of [3H]WAY-100635 from 5-HT1A receptor in pig cortex membranes; type: cell membranes, Sus scrofa
[6] = molecular target: T3, 5-hydroxytryptamine receptor 1A (Homo sapiens, UniProt P08908); assay: Intrinsic activity at human 5-HT1A receptor expressed in CHO cells assessed as increase of serotonin-induced [35S]GTPgammaS binding; type: functional, cell-based; how it was run: as §2
T3 sequence (P08908 whole entry): T2 sequence (whole entry)

[7] = Displacement of [3H]RX821002 from adrenergic alpha2 receptor in pig cortex membranes
D(2) dopamine receptor [8] = molecular target: T1, D(2) dopamine receptor; assay: Displacement of [3H]Spiperone from human dopamine D2 long receptor; how it was run: as §1
D(4) dopamine receptor = molecular target: T4, D(4) dopamine receptor (Homo sapiens, UniProt P21917); assay: Displacement of [3H]Spiperone from human dopamine D4.4 receptor; how it was run: as §1
T4 sequence (P21917 whole entry): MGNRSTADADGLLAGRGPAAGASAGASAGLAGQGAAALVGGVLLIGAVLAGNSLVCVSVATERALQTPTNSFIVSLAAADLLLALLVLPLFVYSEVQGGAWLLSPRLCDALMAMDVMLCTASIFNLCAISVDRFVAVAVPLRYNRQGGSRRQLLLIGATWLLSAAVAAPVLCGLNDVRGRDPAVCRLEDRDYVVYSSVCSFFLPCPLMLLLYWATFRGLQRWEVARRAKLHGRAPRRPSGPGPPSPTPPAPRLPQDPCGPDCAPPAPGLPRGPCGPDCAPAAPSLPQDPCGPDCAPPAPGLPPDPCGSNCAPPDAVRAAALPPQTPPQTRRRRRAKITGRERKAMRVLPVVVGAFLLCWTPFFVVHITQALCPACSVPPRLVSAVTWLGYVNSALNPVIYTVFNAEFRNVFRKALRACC

D(3) dopamine receptor = D(3) dopamine receptor (Homo sapiens, UniProt P35462); assay: Displacement of [3H]Spiperone from human dopamine D3 receptor; how it was run: as §1
[9] = molecular target: 5-hydroxytryptamine receptor 2A (Sus scrofa, UniProt P50129); assay: Displacement of [3H]Ketanserin from 5-HT2 receptor in pig cortex membranes; type: cell membranes
Mus musculus = assay: Antinociceptive activity against formalin-induced inflammatory pain in mouse assessed as reduction of paw licking at 1 mg/kg, ip; type: functional; design: scale not given: the % may be the effect or the level left; settings: route intraperitoneal

Chain of D(1A) dopamine receptor (P50130 whole entry): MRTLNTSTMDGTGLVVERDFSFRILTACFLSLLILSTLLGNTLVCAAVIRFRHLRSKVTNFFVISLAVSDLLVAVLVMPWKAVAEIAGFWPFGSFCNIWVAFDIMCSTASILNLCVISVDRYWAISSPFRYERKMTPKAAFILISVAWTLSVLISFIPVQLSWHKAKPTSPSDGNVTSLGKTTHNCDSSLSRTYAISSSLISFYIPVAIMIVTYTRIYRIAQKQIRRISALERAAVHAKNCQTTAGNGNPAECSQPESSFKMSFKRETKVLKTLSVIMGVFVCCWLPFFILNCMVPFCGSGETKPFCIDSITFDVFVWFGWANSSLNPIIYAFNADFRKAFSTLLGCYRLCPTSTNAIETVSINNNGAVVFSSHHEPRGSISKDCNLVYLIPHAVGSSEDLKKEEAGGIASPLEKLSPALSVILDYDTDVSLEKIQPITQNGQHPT
Chain of 5-hydroxytryptamine receptor 2A (P50129 whole entry): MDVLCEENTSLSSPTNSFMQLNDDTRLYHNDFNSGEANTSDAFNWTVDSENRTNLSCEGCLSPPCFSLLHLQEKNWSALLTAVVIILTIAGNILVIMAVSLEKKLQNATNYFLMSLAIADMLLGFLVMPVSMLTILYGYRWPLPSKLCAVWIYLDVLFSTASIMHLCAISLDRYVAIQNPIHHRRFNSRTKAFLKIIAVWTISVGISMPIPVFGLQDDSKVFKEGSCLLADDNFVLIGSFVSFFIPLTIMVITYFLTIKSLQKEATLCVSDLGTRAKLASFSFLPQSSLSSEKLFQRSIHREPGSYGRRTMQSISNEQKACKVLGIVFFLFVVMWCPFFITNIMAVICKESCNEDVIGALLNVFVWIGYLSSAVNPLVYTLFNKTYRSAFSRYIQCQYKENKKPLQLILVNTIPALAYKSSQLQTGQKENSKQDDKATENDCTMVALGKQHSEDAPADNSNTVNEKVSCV
T1 sequence (P14416 whole entry): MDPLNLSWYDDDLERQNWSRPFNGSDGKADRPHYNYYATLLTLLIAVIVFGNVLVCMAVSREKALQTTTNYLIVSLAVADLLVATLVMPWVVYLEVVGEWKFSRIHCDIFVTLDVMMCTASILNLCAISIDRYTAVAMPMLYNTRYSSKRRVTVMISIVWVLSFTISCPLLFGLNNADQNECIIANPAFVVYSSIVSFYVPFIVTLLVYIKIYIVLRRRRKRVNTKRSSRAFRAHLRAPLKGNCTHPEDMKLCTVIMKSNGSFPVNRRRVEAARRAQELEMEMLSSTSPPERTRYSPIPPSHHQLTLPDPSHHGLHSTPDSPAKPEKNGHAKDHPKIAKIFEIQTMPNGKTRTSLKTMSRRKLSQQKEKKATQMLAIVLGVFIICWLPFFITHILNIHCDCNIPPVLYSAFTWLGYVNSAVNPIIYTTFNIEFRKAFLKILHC
Chain of D(3) dopamine receptor (P35462 whole entry): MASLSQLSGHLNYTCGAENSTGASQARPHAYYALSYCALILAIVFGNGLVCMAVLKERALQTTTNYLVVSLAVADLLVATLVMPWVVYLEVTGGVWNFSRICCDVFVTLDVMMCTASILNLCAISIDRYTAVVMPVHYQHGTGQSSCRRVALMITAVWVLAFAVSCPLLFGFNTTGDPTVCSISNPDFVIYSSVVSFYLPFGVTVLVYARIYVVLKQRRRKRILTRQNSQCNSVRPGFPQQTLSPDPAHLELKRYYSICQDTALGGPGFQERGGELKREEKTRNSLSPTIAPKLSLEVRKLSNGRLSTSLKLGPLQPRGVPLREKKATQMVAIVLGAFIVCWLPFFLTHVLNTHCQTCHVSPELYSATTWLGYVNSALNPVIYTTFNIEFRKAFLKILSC

Ki [1] [nM]	Ki (D(1A) dopamine receptor) [nM]	Ki (D(2) dopamine receptor [2]) [nM]	Emax [3] [%]	Ki [4] [nM]	Ki [5] [nM]	EC50 [6] [nM]	Ki [7] [nM]	Ki (D(2) dopamine receptor [8]) [nM]	Ki (D(4) dopamine receptor) [nM]	Ki (D(3) dopamine receptor) [nM]	Ki [9] [nM]	SMILES	Activity (Mus musculus) [%]
0.86	45000	54000	124	2000	2.7	10	1700	20000	460	8700	22000	Cc1ccc(CNCC2(F)CCN(C(=O)c3csc4ccccc34)CC2)nc1	
1.1	48000	28000	101	2800	4.2	16	2800	27000	590	12000	53000	Cc1ccc(CNCC2(F)CCN(C(=O)c3coc4ccccc34)CC2)nc1	
			91		27	18						Cc1ccc(CNCC2(F)CCN(C(=O)c3cccs3)CC2)nc1	45
1.8	34000	100000	116	2300	6.2	17	3500	73000	2000	19000	18000	Cc1ccc(CNCC2(F)CCN(C(=O)c3cc(Br)cs3)CC2)nc1	
			81		62	15						Cc1ccc(CNCC2(F)CCN(C(=O)c3ccco3)CC2)nc1	35

SMILES	Ki [1] [nM]	Ki (D(1A) dopamine receptor) [nM]	Ki (D(2) dopamine receptor [2]) [nM]	Emax [3] [%]	Ki [4] [nM]	Ki [5] [nM]	EC50 [6] [nM]	Ki [7] [nM]	Ki (D(2) dopamine receptor [8]) [nM]	Ki (D(4) dopamine receptor) [nM]	Ki (D(3) dopamine receptor) [nM]	Ki [9] [nM]	Activity (Mus musculus) [%]
Cc1ccc(CNCC2(F)CCN(C(=O)c3ccc(F)c(Cl)c3)CC2)nc1 [BEFIRADOL]	0.33	26000	46000		4500	1.1		3700	15000	2000	10000	23000	

— ChEMBL document CHEMBL1255227, “Novel pyridylmethylamines as highly selective 5-HT(1A) superagonists” (J Med Chem, 2010)
